Measured values gathered from unrelated publications.
Each line is one published result; the experiments were not run side by side.
Target: Ephrin type-A receptor 8 (EPHA8, Homo sapiens, UniProt P29322)
Sequence (P29322 28-1005, as in one of the studies): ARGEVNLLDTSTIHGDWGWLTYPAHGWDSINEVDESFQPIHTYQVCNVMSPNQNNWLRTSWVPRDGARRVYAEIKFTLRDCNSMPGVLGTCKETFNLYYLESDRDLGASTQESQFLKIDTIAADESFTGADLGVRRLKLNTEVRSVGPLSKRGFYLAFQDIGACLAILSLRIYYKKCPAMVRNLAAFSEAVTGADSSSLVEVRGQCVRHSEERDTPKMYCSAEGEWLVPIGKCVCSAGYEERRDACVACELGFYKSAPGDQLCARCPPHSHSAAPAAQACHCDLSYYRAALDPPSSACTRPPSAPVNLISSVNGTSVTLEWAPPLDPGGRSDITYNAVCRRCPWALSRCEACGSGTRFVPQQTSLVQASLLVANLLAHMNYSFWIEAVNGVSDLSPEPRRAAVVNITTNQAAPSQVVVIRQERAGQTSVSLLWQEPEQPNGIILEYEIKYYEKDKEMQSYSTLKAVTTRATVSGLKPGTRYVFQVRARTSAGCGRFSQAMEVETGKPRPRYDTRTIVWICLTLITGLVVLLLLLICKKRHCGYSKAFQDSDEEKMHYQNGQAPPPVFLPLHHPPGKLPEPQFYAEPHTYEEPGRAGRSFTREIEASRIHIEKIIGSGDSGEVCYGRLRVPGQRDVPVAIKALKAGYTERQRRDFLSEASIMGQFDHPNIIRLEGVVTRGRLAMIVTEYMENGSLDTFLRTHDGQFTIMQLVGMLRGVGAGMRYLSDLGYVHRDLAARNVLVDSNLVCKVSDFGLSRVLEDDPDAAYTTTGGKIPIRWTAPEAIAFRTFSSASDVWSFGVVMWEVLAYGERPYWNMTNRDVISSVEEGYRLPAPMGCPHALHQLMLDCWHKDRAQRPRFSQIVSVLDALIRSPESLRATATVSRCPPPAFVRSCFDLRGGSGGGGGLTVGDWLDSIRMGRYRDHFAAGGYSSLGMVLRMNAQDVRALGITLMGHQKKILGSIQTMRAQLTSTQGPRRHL

SMILES | test | setting | remaining binding
CN(CCCC(F)(F)F)c1nccc(-c2cnn3ncccc23)n1 | binding | 1 µM | 93%
COc1cnc(Nc2cccc(S(N)(=O)=O)c2)nc1N1CCN(c2ccccc2)CC1 | binding, competition with immobilised ligand | 1 µM | 96%
C[C@@H](c1ccc(-n2cnc3c(N)ncnc32)cc1)N1CCc2nn(C)c(Cc3ccccc3)c2C1=O | binding, competition with immobilised ligand | 0.1 µM | 63%
O=C(NCCCN1CCOCC1)c1ccc(Nc2nccc(-c3cc4ccccc4s3)n2)cc1 | binding, competition with immobilised ligand | 1 µM | 96%
Nc1ncc2c(n1)-c1c([nH]c3ccc(C#CC4CC4)cc13)CCCC2 | binding, competition with immobilised ligand | 1 µM | 89%
COc1cc(-c2cn(C3CCc4c(F)cccc4N(CC(F)(F)F)C3=O)nn2)ccc1-n1cnc(C)c1 (centres unmarked) | cell-free assay, competition with immobilised ligand | 1 µM | 100%
COc1cnc(Nc2cccc(S(N)(=O)=O)c2)nc1N1CCN(c2ccccc2)C(=O)C1 | binding, competition with immobilised ligand | 1 µM | 100%
Cc1cnn2ncc(-c3ccnc(N(C)C)n3)c2c1 | binding | 1 µM | 99%
CCN1CCN(Cc2ccc(C(=O)Nc3ccc(C)c(Oc4ccc5c(c4)CC(=O)N5)c3)cc2C(F)(F)F)CC1 | binding, competition with immobilised ligand | 1 µM | 82%
O=C(Nc1c[nH]nc1C(=O)NC1CCNCC1)c1cc(F)cc(F)c1 | binding, competition with immobilised ligand | 1 µM | 100%
Nc1c(C(=O)NCc2ccc(C(=O)NCCCC3CCCCC3)cc2)cnn1-c1ccccc1 | cell-free assay, competition with immobilised ligand | 0.1 µM | 100%
c1cnn2ncc(-c3ccnc(N4CCC45COC5)n3)c2c1 | binding | 1 µM | 89%
CCOC(=O)c1cc2cc(-c3cc(C(=O)NCc4ccc(C(=O)O)cc4)nn3C)ccc2[nH]1 | cell-free assay, competition with immobilised ligand | 0.1 µM | 100%
O=C(NCCCN1CCOCC1)c1ccc(Nc2ncc(Cl)c(-c3ccc(Cl)s3)n2)cc1 | binding, competition with immobilised ligand | 1 µM | 95%
Cc1nc(C2CCN(C(=O)c3ccc(OC(F)(F)F)cc3N)CC2)c2ncc(N3CCN(C)CC3)cc2n1 | cell-free assay, competition with immobilised ligand | 1 µM | 98%
O=C(c1ccc(Nc2ncc(Cl)c(-c3ccc(Cl)s3)n2)cc1)N1CCC(N2CCCC2)CC1 | binding, competition with immobilised ligand | 1 µM | 91%
CN(C)c1nccc(-c2cnn3ncccc23)n1 | binding | 1 µM | 100%
CCOCCn1cc(C(=O)Nc2ccc(-n3nc(-c4cccnc4)cc3C(F)(F)F)cn2)ccc1=O | cell-free assay, competition with immobilised ligand | 1 µM | 84%
F[C@@H]1CCN(c2nccc(-c3cnn4ncccc34)n2)C1 | binding | 1 µM | 92%
CC(=O)C1=C(C)N(c2cccc(C(F)(F)F)c2)C(=O)N[C@@H]1c1ccc(C#N)nc1 | cell-free assay, competition with immobilised ligand | 1 µM | 100%
